# Test results: ChEMBL document CHEMBL1158380 (Eur J Med Chem, 2009)
# What was measured:
# [1] = Inhibition of bovine brain tubulin by spectrophotometry; design: species or system Bos taurus
# Method in brief: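 Assembly of electrophoretically homogeneous bovine brain tubulin at 10 µM (1.0 mg/mL) in 0.8 M monosodium glutamate pH 6.6 with 4% DMSO. Tubulin was preincubated with compound at varying concentrations for 15 min at 30 °C without GTP, chilled, then 0.4 mM GTP was added. After a jump from 0 to 30 °C, turbidity at 350 nm was followed for 20 min.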
# [2] = species: Bos taurus; assay: Displacement of [3H]colchicine from bovine brain tubulin at 5 uM by scintillation counting
# Method in brief: (§1)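 Electrophoretically homogeneous bovine brain tubulin (1.0 µM, 0.1 mg/mL) in a tubulin-stabilizing buffer with 5.0 µM [3H]colchicine and compound at 1.0, 5.0 or 50 µM, final DMSO 5% (v/v). Incubation was 10 min at 37 °C. Reactions were stopped with ice water and filtered through stacked DEAE-cellulose filters. Read-out is % inhibition of colchicine binding.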
# [3] = species: Bos taurus; assay: Displacement of [3H]colchicine from bovine brain tubulin at 50 uM by scintillation counting; method in brief: as §1
# [4] = tested on: MCF7; assay: Antiproliferative activity against human MCF7 cells after 48 hrs by sulforhodamine B assay; format: functional, cell-based; settings: MCF7, 48 h
# Method in brief: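 MCF-7 cells from the NCI screening program, grown as monolayers in RPMI 1640 with 5% FBS at 37 °C in humidified 5% CO2. Cells were seeded 24 h before compound addition (DMSO, final 1% v/v) at varying concentrations.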
# [5] = species: Bos taurus; assay: Displacement of [3H]colchicine from bovine brain tubulin at 1 uM by scintillation counting
# [6] = tested on: SF-295; assay: Cytotoxicity against human SF295 cells after 72 hrs by MTT assay; format: functional, cell-based; settings: SF-295, 72 h
# Method in brief: (§2)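 Four human tumour lines (MDA/MB-435, HCT-8, SF-295, HL-60) were exposed to compound at 0.0009–5 µg/mL for 72 h. Growth was quantified by living-cell reduction of MTT to blue formazan.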
# [7] = tested on: HCT-8; assay: Cytotoxicity against human HCT8 cells after 72 hrs by MTT assay; format: functional, cell-based; settings: HCT-8, 72 h; method in brief: as §2
# [8] = tested on: MDA-MB-435; assay: Cytotoxicity against human MDA-MB-435 cells after 72 hrs by MTT assay; format: functional, cell-based; settings: MDA-MB-435, 72 h; method in brief: as §2
# [9] = tested on: HL-60; assay: Cytotoxicity against human HL60 cells after 72 hrs by MTT assay; format: functional, cell-based; settings: HL-60, 72 h; method in brief: as §2
Structure (SMILES),IC50 [1],Activity [2],Activity [3],IC50 [4],Activity [5],IC50 [6],IC50 [7],IC50 [8],IC50 [9]
COc1ccc(CCc2cc(OC)c(OC)c(OC)c2)cc1,2600 nM,50%,89%,78 nM,–,–,–,–,–
COc1ccc(/C=C/c2cc(OC)c(OC)c(OC)c2)cc1O [E-COMBRETASTATIN A-4],–,–,–,1.4 nM,85%,–,–,–,–
COc1ccc(Sc2cc(OC)c(OC)c(OC)c2)cc1,1200 nM,89%,–,16 nM,56%,30 nM,40 nM,3 nM,3 nM
COc1ccc(C(=O)c2cc(OC)c(OC)c(OC)c2)cc1O [PHENSTATIN],730 nM,78%,–,34 nM,70%,–,–,–,–
COc1ccc(/C=C/c2cc(OC)c(OC)c(OC)c2)cc1,1100 nM,97%,–,4.8 nM,74%,–,–,–,–
COc1ccc([S+]([O-])c2cc(OC)c(OC)c(OC)c2)cc1 (centres undefined),31000 nM,16%,41%,2200 nM,–,1460 nM,470 nM,280 nM,340 nM
COc1ccc(CCc2cc(OC)c(OC)c(OC)c2)cc1O,1600 nM,67%,–,13 nM,49%,–,–,–,–

# The next lines start with results.
IC50 [1],Activity [2],Activity [3],IC50 [4],Structure (SMILES),Activity [5],IC50 [6],IC50 [7],IC50 [8],IC50 [9]
2900 nM,44%,91%,59 nM,COc1ccc(Cc2cc(OC)c(OC)c(OC)c2)cc1O,–,–,–,–,–
2200 nM,50%,95%,160 nM,COc1ccc(C(=O)c2cc(OC)c(OC)c(OC)c2)cc1,–,–,–,–,–
> 40000 nM,18%,53%,2600 nM,COc1ccc(S(=O)(=O)c2cc(OC)c(OC)c(OC)c2)cc1,–,8100 nM,12200 nM,2320 nM,4750 nM
4000 nM,36%,83%,130 nM,COc1ccc(Cc2cc(OC)c(OC)c(OC)c2)cc1,–,–,–,–,–
